Test results from ChEMBL document CHEMBL5247578, “Effective synthesis of benzimidazoles-imidazo[1,2-a]pyrazine conjugates: A comparative study of mono-and bis-benzimidazoles for antitumor activity” (Eur J Med Chem, 2019).

What was measured:
[1] = n-Octanol/phosphate buffer partition coefficient, logP of the compound at pH 7.4 incubated for 85 mins by shake-flask method; type: physicochemical
In short: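 Octanol–water partition by shake-flask: n-octanol with 0.15 M phosphate buffer pH 7.4 at 10:1 volumes. Buffer-phase absorbance read before mixing, then shaken 50 min and centrifuged at 2500 rpm for 35 min. Buffer absorbance read again; P = (Ai−Af)/Af × Vw/Vo.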

MDA-MB-468 = experiment: Antiproliferative activity against human MDA-MB-468 cells assessed as cell growth inhibition at 10 uM incubated for 48 hrs by sulforhodamine B assay relative to control; type: functional
In short: (§1)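 NCI-60 single-dose screen at 10^-5 M. Cells grown in RPMI 1640 with 5% FBS and 2 mM L-glutamine, plated at 5,000–40,000 cells/well, and preincubated 24 h. Drug (DMSO stock) added and incubated 48 h at 37 °C, 5% CO2. Adherent cells fixed with cold TCA, stained with 0.4% SRB in 1% acetic acid, dye solubilized in 10 mM trizma base, A515 read. Percent growth taken against time-zero and untreated control.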

T47D = experiment: Antiproliferative activity against human T47D cells assessed as cell growth inhibition at 10 uM incubated for 48 hrs by sulforhodamine B assay relative to control; type: functional; in short: as §1
BT-549 = experiment: Antiproliferative activity against human BT-549 cells assessed as cell growth inhibition at 10 uM incubated for 48 hrs by sulforhodamine B assay relative to control; type: functional
In short: (§2)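 Single-dose NCI-60 prescreen at 10^-5 M. Cells in RPMI 1640 with 5% FBS and 2 mM L-glutamine, seeded 5,000–40,000 cells/well with 24 h preincubation, then drug exposure for 48 h at 37 °C under 5% CO2. Growth read by SRB staining of TCA-fixed cells at 515 nm against time-zero and untreated controls. Negative growth values denote cell kill.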

MDA-MB-231 = experiment: Antiproliferative activity against human MDA-MB-231 cells assessed as cell growth inhibition at 10 uM incubated for 48 hrs by sulforhodamine B assay relative to control; type: functional; in short: as §1
DU-145 = experiment: Antiproliferative activity against human DU-145 cells assessed as cell growth inhibition at 10 uM incubated for 48 hrs by sulforhodamine B assay relative to control; type: functional
In short: (§3)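 NCI-60 one-dose prescreen at 10^-5 M. Cells grown in RPMI 1640 with 5% FBS and 2 mM glutamine, preincubated 24 h, then exposed 48 h at 37 °C. Adherent lines TCA-fixed, SRB-stained, A515 read. Growth percent relative to time-zero and control; negative values mean cell kill.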

PC-3 = experiment: Antiproliferative activity against human PC-3 cells assessed as cell growth inhibition at 10 uM incubated for 48 hrs by sulforhodamine B assay relative to control; type: functional; in short: as §1
UO-31 = experiment: Antiproliferative activity against human UO-31 cells assessed as cell growth inhibition at 10 uM incubated for 48 hrs by sulforhodamine B assay relative to control; type: functional; in short: as §1
SN12C = experiment: Antiproliferative activity against human SN12C cells assessed as cell growth inhibition at 10 uM incubated for 48 hrs by sulforhodamine B assay relative to control; type: functional; in short: as §1
A498 = experiment: Antiproliferative activity against human A498 cells assessed as cell growth inhibition at 10 uM incubated for 48 hrs by sulforhodamine B assay relative to control; type: functional; in short: as §2
786-0 = experiment: Antiproliferative activity against human 786-0 cells assessed as cell growth inhibition at 10 uM incubated for 48 hrs by sulforhodamine B assay relative to control; type: functional; in short: as §2
OVCAR-8 = experiment: Antiproliferative activity against human OVCAR-8 cells assessed as cell growth inhibition at 10 uM incubated for 48 hrs by sulforhodamine B assay relative to control; type: functional; in short: as §1
UACC-62 = experiment: Antiproliferative activity against human UACC-62 cells assessed as cell growth inhibition at 10 uM incubated for 48 hrs by sulforhodamine B assay relative to control; type: functional; in short: as §1
SK-MEL-5 = experiment: Antiproliferative activity against human SK-MEL-5 cells assessed as cell growth inhibition at 10 uM incubated for 48 hrs by sulforhodamine B assay relative to control; type: functional; in short: as §1
LOX IMVI = experiment: Antiproliferative activity against human LOX IMVI cells assessed as cell growth inhibition at 10 uM incubated for 48 hrs by sulforhodamine B assay relative to control; type: functional; in short: as §1
U-251 = experiment: Antiproliferative activity against human U-251 cells assessed as cell growth inhibition at 10 uM incubated for 48 hrs by sulforhodamine B assay relative to control; type: functional; in short: as §1
SNB-75 = experiment: Antiproliferative activity against human SNB-75 cells assessed as cell growth inhibition at 10 uM incubated for 48 hrs by sulforhodamine B assay relative to control; type: functional; in short: as §1
KM12 = experiment: Antiproliferative activity against human KM12 cells assessed as cell growth inhibition at 10 uM incubated for 48 hrs by sulforhodamine B assay relative to control; type: functional; in short: as §1
HT-29 = experiment: Antiproliferative activity against human HT-29 cells assessed as cell growth inhibition at 10 uM incubated for 48 hrs by sulforhodamine B assay relative to control; type: functional; in short: as §1
HCT-15 = experiment: Antiproliferative activity against human HCT-15 cells assessed as cell growth inhibition at 10 uM incubated for 48 hrs by sulforhodamine B assay relative to control; type: functional; in short: as §3
HCT-116 = experiment: Antiproliferative activity against human HCT-116 cells assessed as cell growth inhibition at 10 uM incubated for 48 hrs by sulforhodamine B assay relative to control; type: functional; in short: as §3
NCI-H522 = experiment: Antiproliferative activity against human NCI-H522 cells assessed as cell growth inhibition at 10 uM incubated for 48 hrs by sulforhodamine B assay relative to control; type: functional; in short: as §1
NCI-H460 = experiment: Antiproliferative activity against human NCI-H460 cells assessed as cell growth inhibition at 10 uM incubated for 48 hrs by sulforhodamine B assay relative to control; type: functional; in short: as §1
NCI-H23 = experiment: Antiproliferative activity against human NCI-H23 cells assessed as cell growth inhibition at 10 uM incubated for 48 hrs by sulforhodamine B assay relative to control; type: functional; in short: as §1
NCI-H226 = experiment: Antiproliferative activity against human NCI-H226 cells assessed as cell growth inhibition at 10 uM incubated for 48 hrs by sulforhodamine B assay relative to control; type: functional; in short: as §1
HOP-92 = experiment: Antiproliferative activity against human HOP-92 cells assessed as cell growth inhibition at 10 uM incubated for 48 hrs by sulforhodamine B assay relative to control; type: functional; in short: as §3
A549 = experiment: Antiproliferative activity against human A549 cells assessed as cell growth inhibition at 10 uM incubated for 48 hrs by sulforhodamine B assay relative to control; type: functional; in short: as §2
SR = experiment: Antiproliferative activity against human SR cells assessed as cell growth inhibition at 10 uM incubated for 48 hrs by sulforhodamine B assay relative to control; type: functional; in short: as §1
RPMI-8226 = experiment: Antiproliferative activity against human RPMI-8226 cells assessed as cell growth inhibition at 10 uM incubated for 48 hrs by sulforhodamine B assay relative to control; type: functional; in short: as §1
MOLT-4 = experiment: Antiproliferative activity against human MOLT-4 cells assessed as cell growth inhibition at 10 uM incubated for 48 hrs by sulforhodamine B assay relative to control; type: functional; in short: as §1
K562 = experiment: Antiproliferative activity against human K562 cells assessed as cell growth inhibition at 10 uM incubated for 48 hrs by sulforhodamine B assay relative to control; type: functional; in short: as §1
HL-60 = experiment: Antiproliferative activity against human HL-60 cells assessed as cell growth inhibition at 10 uM incubated for 48 hrs by sulforhodamine B assay relative to control; type: functional; in short: as §3
CCRF-CEM = experiment: Antiproliferative activity against human CCRF-CEM cells assessed as cell growth inhibition at 10 uM incubated for 48 hrs by sulforhodamine B assay relative to control; type: functional; in short: as §2
MCF7 = experiment: Antiproliferative activity against human MCF7 cells assessed as cell growth inhibition at 10 uM incubated for 48 hrs by sulforhodamine B assay relative to control; type: functional; in short: as §1
ACHN = experiment: Antiproliferative activity against human ACHN cells assessed as cell growth inhibition at 10 uM incubated for 48 hrs by sulforhodamine B assay relative to control; type: functional; in short: as §2
SNB-19 = experiment: Antiproliferative activity against human SNB-19 cells assessed as cell growth inhibition at 10 uM incubated for 48 hrs by sulforhodamine B assay relative to control; type: functional; in short: as §1
SF-268 = experiment: Antiproliferative activity against human SF-268 cells assessed as cell growth inhibition at 10 uM incubated for 48 hrs by sulforhodamine B assay relative to control; type: functional; in short: as §1
NCI-H322M = experiment: Antiproliferative activity against human NCI-H322M cells assessed as cell growth inhibition at 10 uM incubated for 48 hrs by sulforhodamine B assay relative to control; type: functional; in short: as §1
EKVX = experiment: Antiproliferative activity against human EKVX cells assessed as cell growth inhibition at 10 uM incubated for 48 hrs by sulforhodamine B assay relative to control; type: functional; in short: as §3

In the case of c1csc(-c2cn3ccnc3c(-c3ccc4ncn(C5CCCCC5)c4c3)n2)c1, the logD at 1.417 h [1] was 1.38, the inhibition at 10 µM (MDA-MB-468) was 15.1% and the inhibition at 10 µM (T47D) was 70.3%. It also gave an inhibition at 10 µM (BT-549) of 12.2%, an inhibition at 10 µM (MDA-MB-231) of 10.8% and an inhibition at 10 µM (DU-145) of 5.07%. For the same compound, the inhibition at 10 µM (PC-3) was 49.1%, the inhibition at 10 µM (UO-31) was 10.9% and the inhibition at 10 µM (SN12C) was 2.84%. For the same compound, the inhibition at 10 µM (A498) was 25%, the inhibition at 10 µM (786-0) was 4.1% and the inhibition at 10 µM (OVCAR-8) was 9.34%. It also gave an inhibition at 10 µM (UACC-62) of 24.8%, an inhibition at 10 µM (SK-MEL-5) of 8.05% and an inhibition at 10 µM (LOX IMVI) of 1.07%. The inhibition at 10 µM (U-251) was 3.92%, the inhibition at 10 µM (SNB-75) was 8.13% and the inhibition at 10 µM (KM12) was 4.89%. It also gave an inhibition at 10 µM (HT-29) of 0.09%, an inhibition at 10 µM (HCT-15) of 2.33% and an inhibition at 10 µM (HCT-116) of 21.1%. For the same compound, the inhibition at 10 µM (NCI-H522) was 13.2%, the inhibition at 10 µM (NCI-H460) was 1.3% and the inhibition at 10 µM (NCI-H23) was 5.95%. For the same compound, the inhibition at 10 µM (NCI-H226) was 17.1%, the inhibition at 10 µM (HOP-92) was 32.5% and the inhibition at 10 µM (A549) was 5.33%. It also gave an inhibition at 10 µM (SR) of 27.2%, an inhibition at 10 µM (RPMI-8226) of 52.3% and an inhibition at 10 µM (MOLT-4) of 30.8%. It also gave an inhibition at 10 µM (K562) of 26.9%, an inhibition at 10 µM (HL-60) of 26.6% and an inhibition at 10 µM (CCRF-CEM) of 46.4%.
Compound FC(F)(F)c1cccc(-c2cn3ccnc3c(-c3ccc4ncn(C5CCCCC5)c4c3)n2)c1 has a logD at 1.417 h [1] of 1.72, an inhibition at 10 µM (T47D) of 52.1% and an inhibition at 10 µM (MDA-MB-231) of 21.8%. For the same compound, the inhibition at 10 µM (MCF7) was 19.9%, the inhibition at 10 µM (PC-3) was 36.5% and the inhibition at 10 µM (UO-31) was 22.5%. For the same compound, the inhibition at 10 µM (SN12C) was 8.3%, the inhibition at 10 µM (ACHN) was 0.3% and the inhibition at 10 µM (OVCAR-8) was 10.1%. For the same compound, the inhibition at 10 µM (UACC-62) was 4.33%, the inhibition at 10 µM (SK-MEL-5) was 4.32% and the inhibition at 10 µM (LOX IMVI) was 3.45%. For the same compound, the inhibition at 10 µM (U-251) was 5.93%, the inhibition at 10 µM (SNB-75) was 4.58% and the inhibition at 10 µM (SNB-19) was 2.24%. For the same compound, the inhibition at 10 µM (SF-268) was 3.3%, the inhibition at 10 µM (KM12) was 1.25% and the inhibition at 10 µM (HT-29) was 6.41%. It also gave an inhibition at 10 µM (HCT-15) of 0.36%, an inhibition at 10 µM (HCT-116) of 17.6% and an inhibition at 10 µM (NCI-H522) of 10.7%. The inhibition at 10 µM (NCI-H460) was 4.38%, the inhibition at 10 µM (NCI-H322M) was 5.83% and the inhibition at 10 µM (NCI-H226) was 1.55%. The inhibition at 10 µM (HOP-92) was 8.38%, the inhibition at 10 µM (EKVX) was 4.79% and the inhibition at 10 µM (A549) was 5.15%. For the same compound, the inhibition at 10 µM (SR) was 15.6%, the inhibition at 10 µM (RPMI-8226) was 32.1% and the inhibition at 10 µM (MOLT-4) was 32.9%. For the same compound, the inhibition at 10 µM (K562) was 21.5%, the inhibition at 10 µM (HL-60) was 1.06% and the inhibition at 10 µM (CCRF-CEM) was 27.3%.
